In ChEMBL document CHEMBL2163211, “Antiviral chromones from the stem of Cassia siamea” (J Nat Prod, 2012):
Values after ≈ are worked out from the molar mass of the structure shown.

Experiments:
[1] = test system: Human immunodeficiency virus 1; assay: Antiviral activity against HIV1 infected in human C8166 cells assessed as inhibition of virus-induced cytopathic effect; type: functional, organism-based; details: Human immunodeficiency virus 1, C8166
In short: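 HIV-1 cytopathic-effect inhibition assay in C8166 cells gives EC50; cytotoxicity to C8166 cells measured in parallel by MTT to give CC50. Azidothymidine served as positive control.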

[2] = Cytotoxicity against human C8166 cells by MTT assay; type: cell-based
In short: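 C8166 cells assessed by MTT, with cytotoxicity expressed as CC50; azidothymidine served as the positive control.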

Tobacco mosaic virus [3] = assay: Antiviral activity against Tobacco mosaic virus infected in right side leaf of Nicotiana glutinosa at 20 uM after 3 to 4 days by half-leaf method; type: functional
In short: (§1)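 Half-leaf assay on N. glutinosa (local lesion host, 5–6-leaf stage, insect-free greenhouse). Purified TMV diluted to 32 μg/mL in 0.01 M PBS, mixed with compound (DMSO stock diluted with water) for 30 min, then rubbed on the left half-leaf; the right half received virus plus equal DMSO as control. Local lesions counted 3 or 4 days later, three repetitions; inhibition = (C−T)/C×100; ningnanmycin positive control.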

[4] = Therapeutic index, ratio of CC50 for human C8166 cells to EC50 for HIV1; type: cell-based; details: read-out: Ratio CC50/EC50
In short: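 Ratio of CC50 (MTT cytotoxicity in C8166 cells) to EC50, where EC50 comes from an assay of inhibition of HIV-1 cytopathic effects; azidothymidine served as the positive control.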

Tobacco mosaic virus [5] = assay: Antiviral activity against Tobacco mosaic virus infected in right side leaf of Nicotiana glutinosa at 5 uM after 3 to 4 days by half-leaf method; type: functional; in short: as §1
Tobacco mosaic virus [6] = assay: Antiviral activity against Tobacco mosaic virus infected in right side leaf of Nicotiana glutinosa after 3 to 4 days by half-leaf method; type: functional, organism-based; in short: as §1
Tobacco mosaic virus [7] = assay: Antiviral activity against Tobacco mosaic virus infected in leaf of Nicotiana glutinosa assessed as protection against viral infection at 20 uM treated 6 hrs before infection; type: functional
In short: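 Protection test: N. glutinosa leaves pretreated with 20 μM compound solution or DMSO solution for 6 h, then inoculated with purified TMV. Local lesions counted on the host leaves and inhibition rate computed from lesion numbers versus the DMSO control.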

Tobacco mosaic virus [8] = assay: Antiviral activity against Tobacco mosaic virus infected in right side leaf of Nicotiana glutinosa at 80 uM after 3 to 4 days by half-leaf method; type: functional; in short: as §1
Tobacco mosaic virus [9] = assay: Antiviral activity against Tobacco mosaic virus infected in right side leaf of Nicotiana glutinosa at 40 uM after 3 to 4 days by half-leaf method; type: functional; in short: as §1
Tobacco mosaic virus [10] = assay: Antiviral activity against Tobacco mosaic virus infected in right side leaf of Nicotiana glutinosa at 10 uM after 3 to 4 days by half-leaf method; type: functional; in short: as §1
Tobacco mosaic virus [11] = assay: Antiviral activity against Tobacco mosaic virus infected in right side leaf of Nicotiana glutinosa at 160 uM after 3 to 4 days by half-leaf method; type: functional; in short: as §1

Cc1cc(=O)c2c(O)c(C)c(O)c(C)c2o1
EC50 [1]: 5.46 µg/mL (≈ 24.8 µM)
CC50 [2]: 57.5 µg/mL (≈ 261 µM)
inhibition at 20 µM (Tobacco mosaic virus [3]): 8.6%
selectivity ratio [4]: 10.5

CC1(C)Oc2cc3oc(CO)cc(=O)c3c(O)c2C[C@@H]1O[C@@H]1O[C@H](CO)[C@@H](O)[C@H](O)[C@H]1O
CC50 [2]: > 200 µg/mL
selectivity ratio [4]: > 109

COc1cc2oc(C)cc(=O)c2c(O)c1CC=C(C)C
EC50 [1]: 4.89 µg/mL (≈ 17.8 µM)
CC50 [2]: 74.3 µg/mL (≈ 271 µM)
inhibition at 20 µM (Tobacco mosaic virus [3]): 8.7%
selectivity ratio [4]: 15.2

Cc1cc(=O)c2c(CC(C)O[C@@H]3O[C@H](CO)[C@@H](O)[C@H](O)[C@H]3O)cc(O)cc2o1 (some centres undefined)
EC50 [1]: 1.87 µg/mL (≈ 4.72 µM)
CC50 [2]: 118 µg/mL (≈ 299 µM)
inhibition at 20 µM (Tobacco mosaic virus [3]): 8.6%
selectivity ratio [4]: 63.3

COc1cc2c(c3oc(C)cc(=O)c13)C=CC(C)(C)O2
EC50 [1]: 4.49 µg/mL (≈ 16.5 µM)
CC50 [2]: 37.3 µg/mL (≈ 137 µM)
inhibition at 20 µM (Tobacco mosaic virus [3]): 9.2%
selectivity ratio [4]: 8.3

CC(=O)Cc1cc(O)cc2oc(C)cc(=O)c12
EC50 [1]: 6.58 µg/mL (≈ 28.3 µM)
CC50 [2]: 88.7 µg/mL (≈ 382 µM)
inhibition at 20 µM (Tobacco mosaic virus [3]): 6.7%
selectivity ratio [4]: 13.5

CC(=O)[C@@H]1c2cc(O)cc(O)c2C(=O)C[C@]1(C)O
EC50 [1]: 3.16 µg/mL (≈ 12.6 µM)
CC50 [2]: 88.3 µg/mL (≈ 353 µM)
inhibition at 20 µM (Tobacco mosaic virus [3]): 6.4%
selectivity ratio [4]: 28

CC1=CC2(O)OC(C)=Cc3cc(O)cc(c32)O1 (centres undefined) [BARAKOL]
EC50 [1]: 4.28 µg/mL (≈ 18.4 µM)
CC50 [2]: 73.4 µg/mL (≈ 316 µM)
inhibition at 20 µM (Tobacco mosaic virus [3]): 9%
selectivity ratio [4]: 17.1

CNCC(=O)N[C@@H](CO)C(=O)N[C@H]1[C@H](O)[C@@H](O)[C@H](n2ccc(N)nc2=O)O[C@@H]1C(N)=O [NINGNANMYCIN]
inhibition at 5 µM (Tobacco mosaic virus [5]): 11.8%
IC50 (Tobacco mosaic virus [6]): 49.9 µM
inhibition at 20 µM (Tobacco mosaic virus [7]): 27.4%
inhibition at 80 µM (Tobacco mosaic virus [8]): 61.3%
inhibition at 20 µM (Tobacco mosaic virus [3]): 30.2%
inhibition at 40 µM (Tobacco mosaic virus [9]): 48.3%
inhibition at 10 µM (Tobacco mosaic virus [10]): 22.6%
inhibition at 160 µM (Tobacco mosaic virus [11]): 82.7%

COc1cc2c(c3oc(C(=O)O)cc(=O)c13)C=CC(C)(C)O2 [PERFORATIC ACID]
inhibition at 5 µM (Tobacco mosaic virus [5]): 5.62%
IC50 (Tobacco mosaic virus [6]): 127 µM
inhibition at 20 µM (Tobacco mosaic virus [7]): 10.2%
inhibition at 80 µM (Tobacco mosaic virus [8]): 36.8%
EC50 [1]: 11.5 µg/mL (≈ 38.2 µM)
CC50 [2]: 26.5 µg/mL (≈ 87.7 µM)
inhibition at 20 µM (Tobacco mosaic virus [3]): 13.6%
selectivity ratio [4]: 2.3
inhibition at 40 µM (Tobacco mosaic virus [9]): 25.4%
inhibition at 10 µM (Tobacco mosaic virus [10]): 9.27%
inhibition at 160 µM (Tobacco mosaic virus [11]): 54.7%

CC(=O)Cc1cc(O)cc2oc(C(=O)CCO)cc(=O)c12 [SIAMCHROMONES A]
inhibition at 5 µM (Tobacco mosaic virus [5]): 6.21%
IC50 (Tobacco mosaic virus [6]): 86.4 µM
inhibition at 20 µM (Tobacco mosaic virus [7]): 18.4%
inhibition at 80 µM (Tobacco mosaic virus [8]): 47.2%
EC50 [1]: 4.87 µg/mL (≈ 16.8 µM)
CC50 [2]: 127 µg/mL (≈ 436 µM)
inhibition at 20 µM (Tobacco mosaic virus [3]): 15.2%
selectivity ratio [4]: 26
inhibition at 40 µM (Tobacco mosaic virus [9]): 30.3%
inhibition at 10 µM (Tobacco mosaic virus [10]): 11.4%
inhibition at 160 µM (Tobacco mosaic virus [11]): 62.4%

COc1cc(CC(C)=O)c2c(=O)cc(C(=O)CCO)oc2c1 [SIAMCHROMONES B]
EC50 [1]: 5.22 µg/mL (≈ 17.2 µM)
CC50 [2]: 85.2 µg/mL (≈ 280 µM)
inhibition at 20 µM (Tobacco mosaic virus [3]): 9.8%
selectivity ratio [4]: 16.3

COc1cc(CC(C)=O)c2c(=O)cc(CCCO)oc2c1 [SIAMCHROMONES C]
EC50 [1]: 6.34 µg/mL (≈ 21.8 µM)
CC50 [2]: 43.6 µg/mL (≈ 150 µM)
inhibition at 20 µM (Tobacco mosaic virus [3]): 8.6%
selectivity ratio [4]: 6.87

COc1cc(CC(C)=O)c2c(=O)cc(CCCOC(C)=O)oc2c1 [SIAMCHROMONES D]
EC50 [1]: 1.87 µg/mL (≈ 5.63 µM)
CC50 [2]: > 200 µg/mL
inhibition at 20 µM (Tobacco mosaic virus [3]): 7.5%
selectivity ratio [4]: > 107

C/C=C/c1cc(=O)c2c(CC(C)=O)cc(O)cc2o1 [SIAMCHROMONES E]
EC50 [1]: 2.85 µg/mL (≈ 11 µM)
CC50 [2]: 26.7 µg/mL (≈ 103 µM)
inhibition at 20 µM (Tobacco mosaic virus [3]): 9.2%
selectivity ratio [4]: 9.37

CC1(C)C=Cc2c(cc(O)c3c(=O)cc(CCCO)oc23)O1 [SIAMCHROMONES F]
inhibition at 5 µM (Tobacco mosaic virus [5]): 13.5%
IC50 (Tobacco mosaic virus [6]): 31.2 µM
inhibition at 20 µM (Tobacco mosaic virus [7]): 42.7%
inhibition at 80 µM (Tobacco mosaic virus [8]): 89.2%
EC50 [1]: 2.89 µg/mL (≈ 9.56 µM)
CC50 [2]: 196 µg/mL (≈ 650 µM)
inhibition at 20 µM (Tobacco mosaic virus [3]): 35.3%
selectivity ratio [4]: 68
inhibition at 40 µM (Tobacco mosaic virus [9]): 61.4%
inhibition at 10 µM (Tobacco mosaic virus [10]): 26.7%
inhibition at 160 µM (Tobacco mosaic virus [11]): 96.8%

COc1cc2c(c3oc(CCCO)cc(=O)c13)C=CC(C)(C)O2 [SIAMCHROMONES G]
EC50 [1]: 8.46 µg/mL (≈ 26.7 µM)
CC50 [2]: > 200 µg/mL
inhibition at 20 µM (Tobacco mosaic virus [3]): 5.7%
selectivity ratio [4]: > 23.6

Cc1cc(=O)c2c(O)c(C)c(O[C@@H]3O[C@H](CO)[C@@H](O)[C@H](O)[C@H]3O)c(C)c2o1 [UNCINOSIDE A]
EC50 [1]: 3.87 µg/mL (≈ 10.1 µM)
CC50 [2]: 22.8 µg/mL (≈ 59.6 µM)
inhibition at 20 µM (Tobacco mosaic virus [3]): 7.9%
selectivity ratio [4]: 5.89

CC(C)c1cc(=O)c2c(O)cc(O[C@@H]3O[C@H](CO)[C@@H](O)[C@H](O)[C@H]3O)cc2o1 [URACHROMONE A]
inhibition at 5 µM (Tobacco mosaic virus [5]): 4.76%
IC50 (Tobacco mosaic virus [6]): 156 µM
inhibition at 20 µM (Tobacco mosaic virus [7]): 13.7%
inhibition at 80 µM (Tobacco mosaic virus [8]): 30.7%
EC50 [1]: 2.24 µg/mL (≈ 5.86 µM)
CC50 [2]: 69.5 µg/mL (≈ 182 µM)
inhibition at 20 µM (Tobacco mosaic virus [3]): 11.5%
selectivity ratio [4]: 31
inhibition at 40 µM (Tobacco mosaic virus [9]): 22.4%
inhibition at 10 µM (Tobacco mosaic virus [10]): 8.11%
inhibition at 160 µM (Tobacco mosaic virus [11]): 50.9%

Cc1cn([C@H]2C[C@H](N=[N+]=[N-])[C@@H](CO)O2)c(=O)[nH]c1=O [ZIDOVUDINE]
EC50 [1]: 0.034 µg/mL (≈ 0.127 µM)
CC50 [2]: > 200 µg/mL
selectivity ratio [4]: > 5880
